# Source: the RNAGym collection of RNA variant scans (doi:10.1126/science.aae0568)
# Fewer inactive variants are shown than the library holds.
# B1: tRNA (parent)
# chain: GUUCCGUUGGCGUAAUGGUAACGCGUCUCCCUCCUAAGGAGAAGACUGCGGGUUCGAGUCCCGUACGGAACG
# Variants of: B1
# Assay: yeast fitness relative to wild type (ratio to wild type); higher = fitter; tRNA-Arg(CCU), competitive growth, 37 C, YPD
# How it was run: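 Gene amplicons from the start population and from each of six end populations were read by 100-nucleotide paired-end sequencing. Those end populations came from pooled Saccharomyces cerevisiae strains carrying tRNA-Arg(CCU) gene variants at the native locus, competed in YPD at 37°C for 24 hours. Fitness relative to wild type was worked out from changes in genotype frequencies. Genotypes needed ≥ 100 starting reads, and estimates < 0.5 were set to 0.5.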
row,Variant,yeast fitness
1,C34G C49U C66U,0.557
2,C34G C55G,0.567
3,C34G C60G,0.782
4,C34G C60G C62U,0.65
5,C34G C61U A70U,0.639
6,C34G C66A,0.543
7,C34G G38C C66A A70U,≤ 0.5
8,C34G G41A A45G A57G C60G C62U,≤ 0.5
9,C34G G41C C49U,0.684
10,C34G G41C C49U C62A A69C,≤ 0.5
11,C34G G44C,0.652
12,C34G G50A,0.644
13,C34G G50C C62A,≤ 0.5
14,C34G G51A,0.94
15,C34G G51A C66U,0.649
16,C34G G51C,0.609
17,C34G G52A C62U,0.6
18,C34G G63A A70C,≤ 0.5
19,C34G G67A,0.596
20,C34G U47A G67A,≤ 0.5
21,C34G U53C C55G,≤ 0.5
22,C34G U54A,0.563
23,C34G U54A U59C A65G A70G,0.84
24,C34U A36C U53C G67A,≤ 0.5

row,Variant,yeast fitness
1,C34U A36G C55G A57U G67A,0.568
2,C34U A40C A42C G48A C61G G67C G68A,≤ 0.5
3,C34U A40C C62U A65U,≤ 0.5
4,C34U A40G C46A,0.579
5,C34U A40U A57U,≤ 0.5
6,C34U A42G A65C,0.57
7,C34U A43G C61A,≤ 0.5
8,C34U A45U,0.686
9,C34U A45U C62A,≤ 0.5
10,C34U A57C A69C,0.738
11,C34U A69C,0.774
12,C34U C46A C55G,0.672
13,C34U C46G C62U,0.549
14,C34U C55A,0.623
15,C34U C55U,0.569
16,C34U C61G,≤ 0.5
17,C34U C61U,1
18,C34U C66G,0.56
19,C34U G38C,0.605
20,C34U G38C C55A,≤ 0.5
21,C34U G38C U54C,≤ 0.5
22,C34U G41A C55A,≤ 0.5
23,C34U G41C A69G,≤ 0.5
24,C34U G41C C60A,≤ 0.5

row,Variant,yeast fitness
1,C34U G41C C60U,≤ 0.5
2,C34U G48A,0.798
3,C34U G48A C55U,0.638
4,C34U G56A A70G,≤ 0.5
5,C34U G58C,0.757
6,C34U G58C A69U,≤ 0.5
7,C34U G63A,0.624
8,C34U U47C C55A A70U,0.562
9,U35A,0.715
10,U35A A36U C61U,≤ 0.5
11,U35A A37G A43C U54C,≤ 0.5
12,U35A A37U U47A C62U,≤ 0.5
13,U35A A40U,0.718
14,U35A A42C C46U,0.521
15,U35A A42G A43C,0.581
16,U35A A42U A43U,≤ 0.5
17,U35A A43G U64C,≤ 0.5
18,U35A A69C A70C,0.535
19,U35A C49G C66G,≤ 0.5
20,U35A C49U U64A,≤ 0.5
21,U35A C55U A65G,≤ 0.5
22,U35A C62U,0.732
23,U35A G44C,0.71
24,U35A G51C U54C A57U,≤ 0.5

row,Variant,yeast fitness
1,U35A G52C,≤ 0.5
2,U35A G58C,0.634
3,U35A U47C C61G,≤ 0.5
4,U35A U53C,≤ 0.5
5,U35C,0.817
6,U35C A37C C62U A65C,≤ 0.5
7,U35C A37C G39A,≤ 0.5
8,U35C A37C G68C A70C,0.913
9,U35C A37G C60U,≤ 0.5
10,U35C A37U A42G G51A,≤ 0.5
11,U35C A40U A42G U47C,0.601
12,U35C A45C,0.862
13,U35C A45C C49G,0.562
14,U35C A45C C49G A57U G63A,≤ 0.5
15,U35C A45C C49G G56A A57U G63A,≤ 0.5
16,U35C A45U C49A C66U,≤ 0.5
17,U35C A70C,0.927
18,U35C C46U G51C G63A,0.619
19,U35C C49A,0.735
20,U35C C49U,0.755
21,U35C C55A,≤ 0.5
22,U35C C55A C60U A69U,≤ 0.5
23,U35C C61G A69G,≤ 0.5
24,U35C G41A A45U,0.664

row,Variant,yeast fitness
1,U35C G41C,0.718
2,U35C G44A G48C C55G A69U,≤ 0.5
3,U35C G48C,0.973
4,U35C G50A G67A,≤ 0.5
5,U35C G51A,0.731
6,U35C G58C,0.883
7,U35C U54C,0.696
8,U35G,0.676
9,U35G A40G C49G,≤ 0.5
10,U35G A40G U54G,≤ 0.5
11,U35G A42G G56C,0.59
12,U35G A42G U47A,≤ 0.5
13,U35G A45C,0.617
14,U35G A65C,0.639
15,U35G C46U C62U,0.579
16,U35G C66U,0.681
17,U35G G38A G52C,0.678
18,U35G G48C C66U,≤ 0.5
19,A36C A37C G51C,≤ 0.5
20,A36C A37C U53G,≤ 0.5
21,A36C A37G C49A,0.541
22,A36C A37U A65C,0.534
23,A36C A40G G58C C60A,0.537
24,A36C A40U,0.604

row,Variant,yeast fitness
1,A36C A42G,0.633
2,A36C A43C C61G A70G,≤ 0.5
3,A36C A43C C66A,0.731
4,A36C A45C,0.763
5,A36C A45C G48A A65C,≤ 0.5
6,A36C A57C A70G,0.552
7,A36C A65G,0.598
8,A36C A65U,0.667
9,A36C A70U,0.703
10,A36C C46U U53A,0.639
11,A36C C49A U64C,0.767
12,A36C C49U C55U,0.643
13,A36C C49U C55U C60U,≤ 0.5
14,A36C C55U,0.675
15,A36C C55U C60G,0.781
16,A36C C55U G68C,≤ 0.5
17,A36C C61G,0.609
18,A36C C62G,0.575
19,A36C C66A,≤ 0.5
20,A36C G38C A45G G50C,≤ 0.5
21,A36C G39A A57U,≤ 0.5
22,A36C G39C A65C A69C,≤ 0.5
23,A36C G41A,0.587
24,A36C G41A U53C A70C,0.526

row,Variant,yeast fitness
1,A36C G48A A57U,≤ 0.5
2,A36C G48C,≤ 0.5
3,A36C G48C U54G,≤ 0.5
4,A36C G52C C66U,0.54
5,A36C G63A,0.704
6,A36C G67A,0.607
7,A36C U47A G48C,≤ 0.5
8,A36C U47A G48C A57C A65U,≤ 0.5
9,A36C U47A G48C U54G A65C,0.6
10,A36C U53C G56U,0.603
11,A36C U54A,≤ 0.5
12,A36C U54C,≤ 0.5
13,A36G A37C A45C C46G,0.554
14,A36G A37G,0.816
15,A36G A37U,0.718
16,A36G A37U A69C,0.663
17,A36G A37U C55G,0.69
18,A36G A37U G67A,≤ 0.5
19,A36G A42C U47C,0.687
20,A36G A42G,0.797
21,A36G A42G C49G,≤ 0.5
22,A36G A43G A57C A65U,≤ 0.5
23,A36G A45C C61U,0.76
